According to ChEMBL document CHEMBL3271936, “Biologically oriented organic sulfur chemistry. 14. Antiinflammatory properties of some aryl sulfides, sulfoxides, and sulfones” (J Med Chem, 1976):
Calls of active or inactive are those of the source. The rule behind the calls is not given here.

Assays:
Rattus norvegicus [1] = test: Antiinflammatory activity in Holtzman rat assessed as inhibition of carrageenan-induced paw edema at 50 mg/kg, po administered at 0.5 and 2.5 hrs prior to carrageenan-challenge relative to control; type: functional; conditions: Holtzmann
Summary of the method: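 Carrageenan paw-edema assay in male or female Holtzman rats (180–190 g), five per group. Compound given orally at 50 mg/kg twice, at 2.5 h and 0.5 h before carrageenan injection into the hind paw. Inhibition of edema is expressed as percent versus controls.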

Rattus norvegicus [2] = test: Antiinflammatory activity in specific pathogen-free Alderley Park 1 rat assessed as inhibition of adjuvant-induced swelling at 25 mg/kg/day, po treated for 2 days prior to adjuvant-challenge followed by compound administration for 18 days; type: functional, organism-based
Summary of the method: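 Adjuvant arthritis assay in rats. Oral dosing at 25 mg/kg per day begins 2 days before adjuvant and continues 18 days after it, for 20 days in total.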

Mus musculus [3] = test: Toxicity in mouse assessed as mortality at >= 0.3 g/kg, ip; type: organism-based; conditions: in vivo, 300 mg/kg
Summary of the method: (§1)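 Mice dosed intraperitoneally at two dose levels, three animals per compound (rarely two). The approximate lethal range was taken as survival at the lower dose and death at the higher, in g/kg. Dose brackets were 0.1–0.3, 0.3–1.0, and >1.0.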

Rattus norvegicus [4] = test: Antiinflammatory activity in Holtzman rat assessed as inhibition of UV radiation-induced erythema at 50 mg/kg, po relative to control; type: functional; conditions: Holtzmann
Rattus norvegicus [5] = test: Antiinflammatory activity in Holtzman rat assessed as inhibition of carrageenan-induced paw edema at 35 mg/kg, po relative to control; type: functional; conditions: Holtzmann
Rattus norvegicus [6] = test: Antiinflammatory activity in Holtzman rat assessed as inhibition of UV radiation-induced erythema at 25 mg/kg, po relative to control; type: functional; conditions: Holtzmann
Mus musculus [7] = test: Toxicity in mouse assessed as mortality up to 0.3 g/kg, ip; type: organism-based; conditions: in vivo, 300 mg/kg; summary of the method: as §1
Mus musculus [8] = test: Antiinflammatory activity in mouse assessed as inhibition of carrageenan-induced edema at 30 mg/kg relative to control; type: functional
Rattus norvegicus [9] = test: Antiinflammatory activity in po dosed Holtzman rat assessed as inhibition of UV radiation-induced erythema; type: functional; conditions: Holtzmann

Row | Structure (SMILES) | inhibition in vivo at 50 mg/kg (Rattus norvegicus [1]) [%] | Activity (Mus musculus [3]) | inhibition in vivo at 50 mg/kg (Rattus norvegicus [4]) [%] | further results
1 | O=C(O)Cc1ccccc1Sc1ccccc1 | 23 | Toxic | 51 | inhibition (Rattus norvegicus [2]): inactive
2 | Cc1cccc([S+]([O-])c2ccccc2C(=O)O)c1C (configuration not stated) | 15 | – | 0 | –
3 | CC(C(=O)O)c1ccccc1[S+]([O-])c1ccccc1 (configuration not stated) | 8 | – | 7 | –
4 | O=C(O)c1ccccc1S(=O)(=O)c1ccccc1 | 15 | Toxic | 0 | –
5 | O=C(O)c1ccccc1S(=O)(=O)c1cccc(C(F)(F)F)c1 | – | Toxic | 23 | inhibition in vivo at 35 mg/kg (Rattus norvegicus [5]): 6%
6 | Cc1cccc(Sc2ccccc2C(=O)O)c1C | 15 | Toxic | 26 | –
7 | CC(=O)Oc1ccccc1C(=O)O [ASPIRIN] | < 20 | – | 50 | –
8 | O=C(O)Cc1ccccc1[S+]([O-])c1ccccc1 (configuration not stated) | 30 | Toxic | 23 | inhibition (Rattus norvegicus [2]): inactive
9 | CC(C(=O)O)c1ccccc1Sc1ccccc1 (configuration not stated) | 14 | Toxic | 33 | –
10 | O=C(O)c1ccccc1Sc1cccc(C(F)(F)F)c1 | 18 | – | 43 | inhibition in vivo at 25 mg/kg (Rattus norvegicus [6]): 0%; Activity (Mus musculus [7]): Non-toxic
11 | NCCSSc1ccccc1C(=O)O | – | – | – | inhibition in vivo at 30 mg/kg (Mus musculus [8]): 40%
12 | O=C(O)c1ccccc1[S+]([O-])c1ccccc1 (configuration not stated) | 19 | Toxic | 0 | –
13 | Cc1cccc(S(=O)(=O)c2ccccc2C(=O)O)c1C | 0 | Toxic | 27 | –
14 | O=C(O)c1ccccc1[S+]([O-])c1cccc(C(F)(F)F)c1 (configuration not stated) | 4 | Toxic | 2 | –
15 | CCCCC1C(=O)N(c2ccccc2)N(c2ccccc2)C1=O [PHENYLBUTAZONE] | 50 | – | – | ED50 (Rattus norvegicus [9]): 5 mg/kg
